Results as given in ChEMBL document CHEMBL1145729, “MMPs inhibitors: new succinylhydroxamates with selective inhibition of MMP-2 over MMP-3” (Bioorg Med Chem Lett, 2003).
Where “and” joins values, the source holds several entries; their conditions need not be identical. Identical values can stand only once.

What was measured:
[1] = target: T1, 72 kDa type IV collagenase (Homo sapiens, UniProt P08253); test: Inhibition of human matrix metalloprotease-2
Stromelysin-1 [2] = target: T2, Stromelysin-1 (Homo sapiens, UniProt P08254); test: Inhibition of human matrix metalloprotease-3
Method in brief: (§1)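 Fluorogenic peptide cleavage assay with substrate Mca-Pro-Leu-Gly-Leu-Dpa-Ala-Arg-NH2. The enzyme was truncated recombinant MMP-3 lacking the PEX and pro domains, used instead of activated pro-MMP-3 because activation of the proenzyme was not reproducible.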

[3] = target: Matrix metalloproteinase (2 and 3) (Homo sapiens) (UniProt P08254+P08253); test: Selectivity ratio for Matrix metalloprotease-2 over Matrix metalloprotease-3 (IC50); assay type: protein assay
Stromelysin-1 [4] = target: T2, Stromelysin-1; test: Inhibition of human matrix metalloprotease-3 (inactive); method in brief: as §1
[5] = target: T1, 72 kDa type IV collagenase; test: Inhibition of human matrix metalloprotease-2 (inactive)
Method in brief: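 Fluorogenic peptide cleavage assay with substrate Mca-Pro-Leu-Gly-Leu-Dpa-Ala-Arg-NH2. The enzyme was recombinant pro-MMP-2 activated with APMA.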

T1 sequence (P08253 whole entry): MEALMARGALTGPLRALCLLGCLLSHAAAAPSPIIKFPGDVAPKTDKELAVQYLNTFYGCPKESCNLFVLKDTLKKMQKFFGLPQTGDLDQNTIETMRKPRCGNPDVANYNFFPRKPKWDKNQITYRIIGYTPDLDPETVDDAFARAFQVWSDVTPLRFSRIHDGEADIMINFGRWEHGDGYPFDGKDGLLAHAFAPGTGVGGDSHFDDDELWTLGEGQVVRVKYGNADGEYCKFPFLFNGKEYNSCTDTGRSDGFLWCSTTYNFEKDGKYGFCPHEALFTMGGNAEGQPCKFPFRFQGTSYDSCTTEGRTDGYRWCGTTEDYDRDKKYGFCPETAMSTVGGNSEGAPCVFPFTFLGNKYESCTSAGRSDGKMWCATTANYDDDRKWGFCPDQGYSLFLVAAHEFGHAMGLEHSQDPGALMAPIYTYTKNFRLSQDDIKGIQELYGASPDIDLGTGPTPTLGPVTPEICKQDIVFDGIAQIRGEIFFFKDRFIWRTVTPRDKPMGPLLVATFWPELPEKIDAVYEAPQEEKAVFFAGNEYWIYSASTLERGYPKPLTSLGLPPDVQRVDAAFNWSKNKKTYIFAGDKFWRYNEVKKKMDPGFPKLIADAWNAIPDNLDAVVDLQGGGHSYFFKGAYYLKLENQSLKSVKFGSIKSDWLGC
Sequence of Matrix metalloproteinase (2 and 3) (Homo sapiens) (P08253 whole entry, looked up): as the sequence (P08253 whole entry) above
Sequence of Matrix metalloproteinase (2 and 3) (Homo sapiens) (P08254 whole entry, looked up): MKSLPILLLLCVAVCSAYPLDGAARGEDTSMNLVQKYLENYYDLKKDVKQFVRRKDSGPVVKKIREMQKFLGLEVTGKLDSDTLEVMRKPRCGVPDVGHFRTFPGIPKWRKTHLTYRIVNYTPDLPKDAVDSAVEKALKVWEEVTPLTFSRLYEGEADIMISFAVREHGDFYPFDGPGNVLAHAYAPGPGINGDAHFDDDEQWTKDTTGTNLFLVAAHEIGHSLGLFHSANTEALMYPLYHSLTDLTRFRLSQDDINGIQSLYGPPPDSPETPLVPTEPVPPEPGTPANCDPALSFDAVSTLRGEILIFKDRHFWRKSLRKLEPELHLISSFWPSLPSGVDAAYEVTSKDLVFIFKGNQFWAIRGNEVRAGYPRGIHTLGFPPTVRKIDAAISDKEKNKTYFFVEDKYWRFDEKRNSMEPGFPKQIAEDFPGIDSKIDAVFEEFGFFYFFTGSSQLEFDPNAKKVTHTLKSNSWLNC
T2 sequence (P08254 whole entry, the tested form may be a part): as the sequence (P08254 whole entry, looked up) above

In the case of `CNC(=O)[C@H](Cc1c[nH]c2ccccc12)NC(=O)/C(=C/C(C)C)CC(=O)NO` [listing 1 of 3 here], the IC50 [1] is reported as 1.3 nM and the IC50 (Stromelysin-1 [2]) is reported as 179 nM.

Compound `CNC(=O)C(Cc1c(CCN(C)C)[nH]c2ccccc12)NC(=O)/C(=C/C(C)C)CC(=O)NO` (centres undefined) has a Selectivity [3] of 116, an IC50 [1] of 5.73 nM and an IC50 (Stromelysin-1 [2]) of 665 nM.

For `CNC(=O)[C@H](Cc1c[nH]c2ccccc12)NC(=O)/C(=C/C(C)C)CC(=O)NO` [listing 2 of 3 here], the Selectivity [3] was 138 and 46.

In the case of `CCOC(=O)[C@H](Cc1c[nH]c2ccccc12)NC(=O)/C(=C/C(C)C)CC(=O)NO`, the Selectivity [3] is reported as 392, the IC50 [1] is reported as 5.97 nM and the IC50 (Stromelysin-1 [2]) is reported as 2340 nM.

In the case of `CNC(=O)[C@H](Cc1c[nH]c2ccccc12)NC(=O)/C(=C/C(C)C)CC(=O)OC`, the IC50 (Stromelysin-1 [4]) is reported as “Not Active” and the IC50 [5] is reported as “Not Active”.

`CNC(=O)[C@H](Cc1c[nH]c2ccccc12)NC(=O)[C@@H](CC(=O)NO)CC(C)C` [ILOMASTAT] showed an IC50 (Stromelysin-1 [2]) of 0.191 nM.

In the case of `CNC(=O)[C@H](Cc1c[nH]c2ccccc12)NC(=O)/C(=C/C(C)C)CC(=O)NO` [listing 3 of 3 here], the IC50 [1] is reported as 19.6 nM and the IC50 (Stromelysin-1 [2]) is reported as 910 nM.
